Legend:
[1] = biological target: 5-hydroxytryptamine receptor 1B (Homo sapiens, UniProt P28222); assay: Binding activity against human 5-hydroxytryptamine 1B receptor
In short: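 Radioligand competition binding to human receptor, run by a procedure described in an earlier paper. Binding curves were fitted with an iterative four-parameter logistic model to give IC50, which was then converted to pKi.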

[2] = biological target: 5-hydroxytryptamine receptor 1D (Homo sapiens, UniProt P28221); assay: Binding activity against human 5-hydroxytryptamine 1D receptor
D(2) dopamine receptor = D(2) dopamine receptor (Homo sapiens, UniProt P14416); assay: Binding affinity for human Dopamine receptor D2 expressed in CHO cells; type: cell-based
D(3) dopamine receptor = D(3) dopamine receptor (Homo sapiens, UniProt P35462); assay: Binding affinity for human Dopamine receptor D3 expressed in CHO cells; type: cell-based
Cytochrome P450 2D6 = Cytochrome P450 2D6 (Homo sapiens, UniProt P10635); assay: Inhibition of cytochrome P450 2D6; type: ADME
[3] = Oral bioavailability in rat; settings: in vivo
[4] = Compound was evaluated for its Half life in rat; settings: in vivo
[5] = Compound was evaluated for Blood clearance in rat; settings: whole blood

Chain of D(2) dopamine receptor (P14416 whole entry): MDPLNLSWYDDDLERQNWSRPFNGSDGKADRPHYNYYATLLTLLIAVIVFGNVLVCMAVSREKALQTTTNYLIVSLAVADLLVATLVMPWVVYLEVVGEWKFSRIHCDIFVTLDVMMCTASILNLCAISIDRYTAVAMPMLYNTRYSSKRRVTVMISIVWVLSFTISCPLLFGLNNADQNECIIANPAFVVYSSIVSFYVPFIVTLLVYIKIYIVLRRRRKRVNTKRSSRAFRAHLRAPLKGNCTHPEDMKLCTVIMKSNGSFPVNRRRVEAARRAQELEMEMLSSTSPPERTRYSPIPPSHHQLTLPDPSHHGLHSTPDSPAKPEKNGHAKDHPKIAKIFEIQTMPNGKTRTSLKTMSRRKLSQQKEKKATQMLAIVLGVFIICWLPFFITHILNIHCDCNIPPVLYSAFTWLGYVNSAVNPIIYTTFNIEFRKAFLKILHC
Chain of 5-hydroxytryptamine receptor 1D (P28221 whole entry): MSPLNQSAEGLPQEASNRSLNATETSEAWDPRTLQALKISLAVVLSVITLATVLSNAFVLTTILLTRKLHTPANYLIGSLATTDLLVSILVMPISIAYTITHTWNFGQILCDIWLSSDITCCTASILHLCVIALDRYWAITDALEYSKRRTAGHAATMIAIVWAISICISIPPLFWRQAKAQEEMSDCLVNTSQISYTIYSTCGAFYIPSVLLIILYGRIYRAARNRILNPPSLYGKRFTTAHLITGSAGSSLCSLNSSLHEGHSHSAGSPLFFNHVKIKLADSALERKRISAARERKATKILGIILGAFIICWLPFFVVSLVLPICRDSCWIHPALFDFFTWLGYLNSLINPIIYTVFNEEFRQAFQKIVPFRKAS
Chain of 5-hydroxytryptamine receptor 1B (P28222 whole entry): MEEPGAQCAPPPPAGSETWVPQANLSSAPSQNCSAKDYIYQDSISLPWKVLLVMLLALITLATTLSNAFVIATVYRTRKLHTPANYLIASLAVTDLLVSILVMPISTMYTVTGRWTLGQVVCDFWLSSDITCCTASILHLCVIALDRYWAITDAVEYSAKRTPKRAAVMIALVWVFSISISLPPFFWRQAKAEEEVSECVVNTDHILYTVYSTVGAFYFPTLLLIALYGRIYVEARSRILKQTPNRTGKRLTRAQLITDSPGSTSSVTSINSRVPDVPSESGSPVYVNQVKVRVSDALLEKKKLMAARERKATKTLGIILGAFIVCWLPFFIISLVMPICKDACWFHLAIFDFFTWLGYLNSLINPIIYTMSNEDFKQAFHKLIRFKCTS
Chain of D(3) dopamine receptor (P35462 whole entry): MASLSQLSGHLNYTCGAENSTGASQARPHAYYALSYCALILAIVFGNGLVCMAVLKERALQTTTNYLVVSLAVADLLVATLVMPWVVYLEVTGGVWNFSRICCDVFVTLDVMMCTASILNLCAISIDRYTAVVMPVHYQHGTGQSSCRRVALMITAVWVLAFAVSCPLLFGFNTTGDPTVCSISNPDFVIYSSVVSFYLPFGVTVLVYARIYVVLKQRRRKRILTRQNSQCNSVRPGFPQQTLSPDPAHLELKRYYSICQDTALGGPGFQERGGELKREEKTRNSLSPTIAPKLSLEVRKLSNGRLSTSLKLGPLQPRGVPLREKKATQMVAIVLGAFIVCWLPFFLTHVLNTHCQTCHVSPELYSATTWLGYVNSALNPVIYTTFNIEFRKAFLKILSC
Chain of Cytochrome P450 2D6 (P10635 whole entry): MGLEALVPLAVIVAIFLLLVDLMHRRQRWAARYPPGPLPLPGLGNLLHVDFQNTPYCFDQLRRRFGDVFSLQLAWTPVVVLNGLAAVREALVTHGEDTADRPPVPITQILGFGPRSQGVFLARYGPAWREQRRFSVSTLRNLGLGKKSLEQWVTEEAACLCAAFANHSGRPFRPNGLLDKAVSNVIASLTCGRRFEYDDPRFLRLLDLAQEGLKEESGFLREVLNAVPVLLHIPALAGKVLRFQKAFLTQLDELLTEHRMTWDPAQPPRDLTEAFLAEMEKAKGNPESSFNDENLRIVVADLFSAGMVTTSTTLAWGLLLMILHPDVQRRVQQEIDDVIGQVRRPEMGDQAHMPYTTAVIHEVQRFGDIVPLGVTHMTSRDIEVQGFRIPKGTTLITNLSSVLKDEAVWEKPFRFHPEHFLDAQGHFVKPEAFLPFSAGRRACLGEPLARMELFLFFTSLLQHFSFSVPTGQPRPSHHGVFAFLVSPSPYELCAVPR

Row | SMILES | Ki [1] [nM] | Ki [2] [nM] | Ki (D(2) dopamine receptor) [nM] | Ki (D(3) dopamine receptor) [nM] | Inhibition (Cytochrome P450 2D6) [%] | bioavailability [3] [%] | half-life [4] [h] | clearance [5] [mL/min/kg] | IC50 (Cytochrome P450 2D6) [nM]
1 | N#Cc1ccc2c(c1)CN(CC[C@H]1CC[C@H](NC(=O)/C=C/c3ccccc3)CC1)CC2 | 158 | 100 | 158 | 1.26 | – | – | – | – | –
2 | O=C(/C=C/c1c[nH]c2ccccc12)NCCCCN1CCc2ccc(OS(=O)(=O)C(F)(F)F)cc2C1 | 100 | 63.1 | – | – | – | – | – | – | –
3 | N#Cc1ccc2c(c1)CN(CC[C@H]1CC[C@H](NC(=O)/C=C/c3c[nH]c4ccccc34)CC1)CC2 | – | – | 126 | 3.16 | – | – | – | – | –
4 | N#Cc1ccc2c(c1)CCN(CC[C@H]1CC[C@H](NC(=O)c3ccc4ccccc4c3)CC1)C2 | > 10000 | 100 | 1580 | 10 | – | – | – | – | –
5 | Cl.N#Cc1ccc2c(c1)CCN(CC[C@H]1CC[C@H](NC(=O)c3cc4ccccc4[nH]3)CC1)C2 | – | – | 794 | 15.8 | 17 | – | – | – | –
6 | N#Cc1ccc2c(c1)CCN(CC[C@H]1CC[C@H](NC(=O)/C=C/c3ccc(F)cc3)CC1)C2 | > 10000 | 631 | 200 | 3.16 | – | – | – | – | –
7 | CS(=O)(=O)c1cccc(/C=C/C(=O)N[C@H]2CC[C@H](CCN3CCc4cc(C#N)ccc4C3)CC2)c1.Cl | 6310 | 3980 | 316 | 5.01 | – | 45 | – | – | –
8 | N#Cc1ccc2c(c1)CCN(CC[C@H]1CC[C@H](NC(=O)c3cccc4ccccc34)CC1)C2 | – | – | 398 | 7.94 | – | – | – | – | –
9 | N#Cc1ccc2c(c1)CCN(CC[C@H]1CC[C@H](NC(=O)/C=C/c3ccccc3)CC1)C2 | 1000 | 316 | 200 | 3.16 | – | – | – | – | –
10 | Cl.N#Cc1ccc2c(c1)CN(CC[C@H]1CC[C@H](NC(=O)c3cc4ccccc4[nH]3)CC1)CC2 | 631 | 100 | – | – | – | 43 | 6.3 | 6 | 800
11 | N#Cc1ccc2c(c1)CN(CCCCNC(=O)/C=C/c1c[nH]c3ccccc13)CC2 | 158 | 251 | 794 | 12.6 | – | – | – | – | –

Reference: ChEMBL document CHEMBL1132939, “Design and synthesis of trans-N-[4-[2-(6-cyano-1,2,3, 4-tetrahydroisoquinolin-2-yl)ethyl]cyclohexyl]-4-quinolinecarboxamide (SB-277011): A potent and selective dopamine D(3) receptor antagonist with high oral bioavailability and CNS penetration in the rat” (J Med Chem, 2000)
